Compound activity: PubChem BioAssay, Broad Institute
Shown are actives, neighbours in structure and some others; about 2.6% of the full set was active somewhere.
esBAF inh: blocks esBAF chromatin remodeling in mouse ES cells; Bmi1-luciferase knock-in reporter, 24 h; 100% = twice the neutral-well signal; reporter increase, % at 12.5 µM; actives 2% (n = 350,000); in the data active = activation above about 40%; inconclusive = no clear call, values can overlap the other calls;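 also: 0% = median of the plate's neutral control wells and 100% = double that signal; a rise in the Bmi1 reporter signal indicates esBAF inhibition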
MITF TRPM1 HTS: MITF TRPM1 promoter activation in melanoma cells; AID 588334; actives 0.75% (n = 300,000); SK-MEL-5 TRPM1-promoter luciferase, 24 h; % of positive control, neutral wells = 0; activation, % at 12.5 µM;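 active = mean activation of at least 80% with every replicate also reaching 80%; inconclusive = mean reaches 80% but some replicate falls short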;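 also: 0% = neutral control wells and 100% = parthenolide positive control wells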
Vif imaging: blocks HIV Vif function; HEK293T cells, Vif self-association by quenched fluorescence, imaging, 24 h; inhibition, % at 7.49 µM; actives 0.35% (n = 340,000); in the data active = inhibition above about 50%, passing the limit was not always enough; inconclusive = no clear call, values can overlap the other calls; inactive = below about 31%
Wnt act: activates Wnt/beta-catenin signaling in a reporter cell assay; actives 1.2% (n = 300,000); AID 743398; activator, plate reader; activation, % at 9.35 µM; in the data active = activation above about 30%, passing the limit was not always enough; inconclusive = no clear call, values can overlap the other calls;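 also: 0% = neutral control wells and 100% = positive control wells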
Xi reactivation: reactivates the inactive X chromosome in mouse fibroblasts; actives 0.055% (n = 360,000); activation, % at 7.58 µM; XiGFP mouse fibroblasts, % GFP-positive cells imaging, 3 d; cells co-treated with 5-aza-dC sensitizer; scaled so ellipticine positive control = 100%;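 active = mean normalized replicate activation at least 10% and every replicate at or above 10%; inconclusive = only one of the two criteria met; inactive = mean below 10% and not all replicates reach 10%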;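 also: 0% = median of on-plate neutral control wells and 100% = ellipticine 6 µM median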
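Material: XiGFP fibroblasts, SV40-immortalized; Buffer or medium: DMEM containing 5-aza-dC; Compound dosing: single point; Times: 3 days compound exposure.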
Ring1 derepress: de-represses Ring1 in mouse ESCs, confirming esBAF inhibition; shares compounds with esBAF inh; mouse ESC E14, Ring1 mRNA RT-qPCR fold change; fold change at 33 µM; 550 tested, under 10 active; AID 743176;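 active = Ring1 gene expression raised more than 2-fold over untreated cells in both replicates at either tested dose; inconclusive = only one replicate above 2-fold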;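 also: Ring1 transcript normalised to actin housekeeping signal by TaqMan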
esBAF Fgf4 qPCR: esBAF inhibition confirmed by Fgf4 repression. Fgf4 expression fold change at 33 µM. actives 4% (n = 550). shares compounds with esBAF inh. mouse ESC E14, Fgf4 mRNA qPCR fold change; active compounds read low;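 active = Fgf4 expression under 0.8 fold of control in both repeat measurements at one or both tested doses; inconclusive = under 0.8 fold in just a single repeat measurement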;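 also: Fgf4 transcript normalised to actin in duplex TaqMan qPCR; cells exposed to compound for 24 h before lysis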
Bmi1 derepress: confirmation of esBAF inhibitors: Bmi1 de-repression in mouse ESCs. AID 743180. 550 tested, under 10 active. shares compounds with esBAF inh. mouse ESE14 ES cells, Bmi1 mRNA qPCR fold; active compounds read high. fold change at 33 µM;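 active = Bmi1 expression fold change above 6 at either tested concentration, seen in replicate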;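 also: higher fold means more Bmi1 de-repression and stronger esBAF inhibition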
A549 tox SP: cytotoxicity in A549 cells; shares compounds with esBAF inh; plate reader; cell viability change % (negative = cytotoxic), % at 25 µM, hits read low; 550 tested, under 10 active; AID 743188; call rule not given here
HepG2 cytotox SP: HepG2 cell cytotoxicity at single point | activity change, negative = inhibition, % at 25 µM | actives 4% (n = 550) | plate reader; active compounds read low | AID 743189 | shares compounds with esBAF inh; in the data active = activity change below about -50%
HEK293 cytotox SP: cytotoxicity in HEK293 cells; shares compounds with esBAF inh; plate reader; activity change, negative = inhibition, % at 25 µM, hits read low; actives 3% (n = 550); AID 743190; in the data active = activity change below about -38%, passing the limit was not always enough
Numbers without * were called inactive; ? = inconclusive; . = no result given.

SMILES	esBAF inh	MITF TRPM1 HTS	Vif imaging	Wnt act	Xi reactivation	Ring1 derepress	esBAF Fgf4 qPCR	Bmi1 derepress	A549 tox SP	HepG2 cytotox SP	HEK293 cytotox SP
COc1ccc(/C=C2\CCCCC2=O)cc1	8.0	.	-3.0	21.8	0.7	.	.	.	.	.	.
O=C1c2ccccc2C(=O)N1CCOCCN1C(=O)c2ccccc2C1=O	-4.9	-8.1	5.5	.	.	.	.	.	.	.	.
O=C(c1ccncc1)N1N=C(c2ccc(Cl)cc2)CC1c1ccccc1O (configuration not stated)	80.3*	65.0	-3.5	17.5	0.5	1.37	0.826	1.62	12.2	23.6	5.0
COc1cccc(NC(=O)C(=O)NCCC2CCCCN2S(=O)(=O)c2ccccc2)c1 (configuration not stated)	78.9*	110.4*	-10.7	-2.8	0.0	0.987	0.941	1.81	-8.8	-33.1	-15.4
COc1ccc(-c2nc(-c3ccc(Br)cc3)no2)c(OC)c1	-7.8	?	10.7	.	.	.	.	.	.	.	.
COCC(=O)N1[C@@H](CO)[C@@H]2c3ccccc3N(C(=O)c3ccccc3)C[C@@H]21	-1.4	.	.	.	0.6	.	.	.	.	.	.
Cc1ccc(NC(=O)C2CCCN(c3ncccn3)C2)cc1C (configuration not stated)	55.1*	51.8	-6.6	11.2	0.0	1.2	0.928	1.61	-5.9	-32.2	-10.2
O=C1N=C(N2CCCCC2)S/C1=C\c1ccccc1F	57.2*	.	-2.4	8.8	0.3	1.35	?	1.74	3.8	-8.0	-4.2
Cc1csc(Nc2nc(N)c(C(=O)Nc3ccccc3)o2)n1	51.9*	93.4*	6.8	16.7	0.0	1.51	0.952	1.77	4.9	12.7	-7.9
C[C@@H]1CN([C@@H](C)CO)C(=O)c2cc(NC(=O)Nc3ccc(F)cc3)ccc2O[C@@H](C)CCCCO[C@@H]1CN(C)C	-1.1	.	.	.	-0.2	.	.	.	.	.	.
O=C(Cc1cccs1)Nc1nc2c(s1)CCCC2	59.2*	55.6	-13.2	13.4	.	1.03	0.793*	1.31	-27.5	9.1	-54.6*
O=C(CCN1C(=O)/C(=C/C=C/c2ccccc2)SC1=S)Nc1cccnc1	66.6*	52.3	56.7*	21.0	0.2	1.2	0.591*	3.99	-10.4	-5.4	-5.0
CC(=O)Nc1ccc2nc(SCC(=O)Nc3ccc(N4CCOCC4)c(Cl)c3)sc2c1	47.9*	.	-14.9	?	.	0.766	0.857	1.42	-6.4	-9.9	-6.2
CCN1C(=O)C(=CC=CN(C)c2ccccc2)SC1=S	83.9*	.	44.2	7.0	0.0	1.06	0.932	1.46	-18.8	-8.1	-9.7
COC(=O)c1c(-c2ccc(SC)cc2)sc2ccc(OC)cc12	98.6*	67.6	-3.8	57.8*	0.0	1.28	0.829	1.87	5.5	4.4	-5.3
CC(O)(c1ccccc1)c1nc(-c2cccc(C(=O)O)c2)cs1 (configuration not stated)	69.0*	.	22.4	27.1	-0.1	1.1	0.83	1.17	-9.4	2.5	-13.6
C[C@H]1CN(C)C(=O)c2cccc(N(C)C)c2O[C@H]1CN(C)S(C)(=O)=O	.	.	.	.	0.1	.	.	.	.	.	.
COC(=O)N1CCCC(c2cc(C(=O)Nc3ccccc3Cl)no2)C1 (configuration not stated)	73.1*	.	1.3	-4.5	0.1	0.935	0.902	1.36	-1.5	-29.6	-12.2
Cc1sc(N/N=C/c2cccnc2)nc1-c1ccc(Cl)cc1	26.1	.	-10.4	2.2	.	.	.	.	.	.	.
Cc1ccc(N2CCN(/N=C/c3ccccc3[N+](=O)[O-])CC2)cc1	15.2	14.0	-0.8	10.8	0.0	.	.	.	.	.	.
O=C1c2cccc3c([N+](=O)[O-])ccc(c23)C(=O)N1c1ccc(Cl)cn1	-2.1	-32.3	-2.2	.	.	.	.	.	.	.	.
O=C(NCCO)c1cccc(-c2cnc3c(Nc4cccc(OC(F)(F)C(F)F)c4)nccn23)c1	71.4*	.	-5.3	0.5	0.0	1.16	?	2.35	10.0	-19.8	-2.3
Cc1ccc(C(=O)Nc2ccc(Br)c(C(F)(F)F)c2)cc1	73.6*	84.0*	-20.9	.	.	1.14	0.926	2.8	-4.8	6.9	-55.6*
C/C(=N\Nc1nc(C(C)(C)C)cs1)c1ccccc1	11.1	60.8	-1.6	13.3	0.1	.	.	.	.	.	.
C/C(=N\NC(=O)CNC(=O)c1ccc(Br)cc1)c1ccco1	1.9	-0.1	-6.8	-0.6	0.2	.	.	.	.	.	.
SMILES	esBAF inh	MITF TRPM1 HTS	Vif imaging	Wnt act	Xi reactivation	Ring1 derepress	esBAF Fgf4 qPCR	Bmi1 derepress	A549 tox SP	HepG2 cytotox SP	HEK293 cytotox SP
Cc1nnc(SCc2nc3ccccc3s2)n1N	.	19.7	-4.3	7.7	-0.1	.	.	.	.	.	.
Cc1ccc2c(CN(C)Cc3ccc(OC(F)F)cc3)cc(=O)oc2c1C	-1.5	-1.0	-8.5	-1.1	0.0	.	.	.	.	.	.
COc1ccc(S(=O)(=O)Nc2ccc3c(c2)C(=O)N([C@H](C)CO)C[C@H](C)[C@H](CN(C)Cc2ccc4c(c2)OCO4)OCCCC[C@H](C)O3)cc1	-4.1	.	.	.	0.0	.	.	.	.	.	.
CCCCNC(=O)CCC(=O)Nc1ccc2nc(N3CCCCC3)cc(C)c2c1	.	61.8	-6.5	-0.6	-0.1	.	.	.	.	.	.
COc1ccc(-c2csc(C(O)c3ccccc3)n2)cc1 (configuration not stated)	92.3*	.	-12.6	-2.9	0.0	1.41	?	1.57	-2.3	3.8	-10.3
C[C@@H]1CN([C@H](C)CO)S(=O)(=O)c2ccc(-c3ccccc3)cc2O[C@@H]1CN(C)C(=O)C1CCC1	.	.	.	.	-1.0	.	.	.	.	.	.
O=C(NC1CCCCC1)N1CCc2ccccc2C1	67.0*	77.1	-10.8	9.8	0.3	1.14	1	1.87	-7.5	-25.5	-11.1
Nc1cc(OCc2ccccc2)ccc1OCc1ccccc1	82.7*	62.2	-0.7	-2.6	0.1	1.09	?	1.61	-15.1	-17.2	-9.6
OC(c1ccccc1)c1nc(/C=C/c2ccccc2)cs1 (configuration not stated)	59.2*	.	4.3	2.2	-0.1	1.56	?	1.57	6.4	-5.1	-5.8
CO[C@H]1CN(C)C(=O)c2cc(NS(=O)(=O)c3cn(C)cn3)ccc2OC[C@@H](C)N(C)C[C@H]1C	-3.1	.	.	.	-0.4	.	.	.	.	.	.
C[C@H](O)C#Cc1cnc2c(c1)C(=O)N([C@@H](C)CO)C[C@@H](C)[C@H](CN(C)CC1CCCC1)O2	0.0	.	.	.	-0.1	.	.	.	.	.	.
COc1cccc(Nc2nc(-c3sc(N)nc3C)cs2)c1	.	31.0	7.8	3.3	.	.	.	.	.	.	.
